Publication PMC4489446 (Memórias do Instituto Oswaldo Cruz, 2015)

Tests used:
[1] = Cytotoxicity against mammalian cells; type: cell-based; conditions: human, HeLa-KB cells (subline of HeLa, ATCC CCL-17)
In short: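 HeLa-KB cells seeded at 4 x 10^4/mL in RPMI-1640 with 10% heat-inactivated FCS and held 24 h (5% CO2). Medium was replaced by test compound in fresh medium, 30 µg/mL to 100 ng/mL, in triplicate, with a podophyllotoxin positive control. After 72 h, alamarBlue for 4 h, then fluorescence at 530/585 nm. CC50 from a nonlinear Emax sigmoid fit; at least three repeats.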

[2] = system: Leishmania amazonensis promastigotes; experiment: In vitro activity against promastigotes; type: cell-based; conditions: 72 h; for IC50: Leishmania amazonensis; for MPC (minimal parasiticide concentration): promastigotes, 26 °C, mean ± SD
In short: (§1)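 Strains: L. amazonensis MHOM/77/LTB0016, L. infantum MHOM/FR/78/LEM75, L. braziliensis MHOM/BR/75/M2 903. Log-phase promastigotes at 5 x 10^5/mL in Schneider's with 10% heat-inactivated FBS; compound added from two-fold DMSO stocks (4 mg/mL–3.9 µg/mL), DMSO at most 0.5%. Incubated 72 h at 26 °C. MPC = geometric mean (4 replicates) of concentrations fully stopping motility, by microscope. Then p-nitrophenyl phosphate, 3 h 37 °C, A405, minus parasite-free drug wells. IC50 by Emax sigmoid fit; at least three repeats.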

[3] = system: Leishmania braziliensis promastigotes; experiment: In vitro activity against promastigotes; type: cell-based; conditions: 72 h; for IC50: Leishmania braziliensis; for MPC (minimal parasiticide concentration): promastigotes, 26 °C, mean ± SD
In short: as §1

[4] = system: Leishmania infantum promastigotes; experiment: In vitro activity against promastigotes; type: cell-based; conditions: 72 h; for IC50: Leishmania infantum; for MPC (minimal parasiticide concentration): promastigotes, 26 °C, mean ± SD
In short: as §1

[5] = system: Leishmania amazonensis; experiment: Mouse model of experimental cutaneous leishmaniasis, lesion size; type: in vivo, BALB/c mice; conditions: furvina 2 mg/Kg, UC245 100 mg/Kg; for average lesion size with respect to the control group: experiment 2: early lesions, intraperitoneal every 12 h for 14 days, 28 days of follow up; for effect on chronic lesions (in words): experiment 3: chronic lesions, 18 weeks post-infection, every 12 h for 14 days
In short: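 Female BALB/c mice (16-18 g, 6-8 weeks) infected intradermally in the footpad with 5 x 10^6 stationary-phase promastigotes. Intraperitoneal dosing every 12 h for 14 days, test compounds in Miglyol 810. Controls were untreated infected mice and amphotericin B (1 mg/Kg in early lesions; 5 mg/Kg every 48 h in chronic). Lesions measured weekly by Vernier calliper; chronic size taken as dorsoplantar × lateral diameter.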

[6] = system: intracellular amastigotes; experiment: Activity against intracellular amastigotes in mouse peritoneal macrophages; type: cell-based; conditions: drug concentrations not toxic to mouse peritoneal macrophages used as host cells; data not shown
[7] = system: promastigotes of Leishmania amazonensis, Leishmania infantum and Leishmania braziliensis; type: cell-based; conditions: read-out: Average IC50
In short: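 IC50 was measured separately for L. amazonensis, L. infantum and L. braziliensis promastigotes. Each assay: 72 h at 26 °C, phosphatase read-out (p-nitrophenyl phosphate, A405), Emax sigmoid fit. The average IC50 is the arithmetic mean of the three species' IC50 values.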

Row | IC50 [2] | IC50 [3] | IC50 [4] | IC50 [7] | Structure (SMILES) | CC50 at 72 h [1] | MPC (minimal parasiticide concentration) ([2]; amphotericin B) | MPC (minimal parasiticide concentration) ([3]; amphotericin B) | MPC (minimal parasiticide concentration) ([4]; amphotericin B) | MPC (minimal parasiticide concentration) ([2]; complete arrest of motion) | MPC (minimal parasiticide concentration) ([3]; complete arrest of motion) | MPC (minimal parasiticide concentration) ([4]; complete arrest of motion) | average lesion size with respect to the control group [5] | effect on chronic lesions (in words) [5] | efficacy in reducing the percentage of infected cells [6]
1 | – | – | – | – | COc1cc([C@@H]2c3cc4c(cc3[C@H](O)[C@H]3COC(=O)[C@H]23)OCO4)cc(OC)c1OC [podophyllotoxin, reference compound] | 5.3 ± 1.4 nM | – | – | – | – | – | – | – | – | –
2 | 29 ± 5 nM | 14 ± 3 nM | 14 ± 4 nM | – | C[C@@H]1[C@H](O)[C@@H](C)/C=C/C=C/C=C/C=C/C=C/C=C/C=C/[C@H](O[C@@H]2O[C@H](C)[C@@H](O)[C@H](N)[C@@H]2O)C[C@@H]2O[C@](O)(C[C@@H](O)C[C@@H](O)[C@H](O)CC[C@@H](O)C[C@@H](O)CC(=O)O[C@H]1C)C[C@H](O)[C@H]2C(=O)O [Amphotericin B, amphotericin B, reference compound] | – | 55 ± 7 nm | 30 ± 6 nm | 17 ± 5 nm | – | – | – | – | – | –
3 | 900 ± 200 nM | 1000 ± 300 nM | 900 ± 300 nM | 930 nM | CC(=Cc1ccc(Br)o1)[N+](=O)[O-] [UC245, 2-bromo-5-(2-methyl-2-nitrovinyl)-furan] | 16700 ± 1800 nM | – | – | – | 6.1 ± 0.4 µM | 5.7 ± 0.4 µM | 2.7 ± 0.4 µM | 55% | did not show any efficacy | under 50%
4 | 800 ± 300 nM | 900 ± 400 nM | 1200 ± 300 nM | 970 nM | O=[N+]([O-])C(Br)=Cc1ccc(Br)o1 [Furvina, 2-bromo-5-(2-bromo-2-nitrovinyl)-furan] | 13600 ± 2200 nM | – | – | – | 5.2 ± 0.4 µM | 1.7 ± 0.4 µM | 2.9 ± 0.3 µM | 59% | progressively decreased lesion sizes | under 50%
